Screening data: PubChem BioAssay, several laboratories
ALR H2O2 inh: inhibitors of human ALR sulfhydryl oxidase, primary screen, biochemical, H2O2 detection, HRP-luminol luminescence, single point; AID 485317, 2010; FAD-linked sulfhydryl oxidase ALR (Homo sapiens), P55789; purified ALR, DTT oxidation; inhibition, % (test concentration not listed); 290,000 tested, 3.8% active;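 active = mean replicate inhibition above about 79%, with every replicate also reaching it, limit read from the data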
Target sequence (P55789 whole entry, looked up): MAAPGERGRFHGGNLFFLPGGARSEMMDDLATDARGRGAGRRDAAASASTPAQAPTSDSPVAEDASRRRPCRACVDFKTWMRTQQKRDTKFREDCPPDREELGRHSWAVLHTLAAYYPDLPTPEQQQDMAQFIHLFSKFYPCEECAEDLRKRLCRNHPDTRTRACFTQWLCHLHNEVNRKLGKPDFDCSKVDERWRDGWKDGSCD
N-glyco inh: increase of ERlucT glycosylation luciferase signal, primary screen, N-linked glycosylation inhibitor project, D54 ERlucT cells, luminescence, set 2 | D54 ERlucT glycosylation luciferase reporter, 24 h; percent of 100 nM tunicamycin response | reporter increase, % at 12.5 µM | 360,000 tested, 0.23% active;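 active = mean luciferase reporter signal, scaled so untreated is 0 and the glycosylation-blocking control 100, at or above a set limit in every replicate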;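 note: luciferase carries N-glycosylation sites so blocking glycosylation raises the light; 0% = median of neutral control wells and 100% = median of 100 nM tunicamycin wells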
T cell HTS: modulators of CD8 T cell-vesicle binding, primary screen, mouse 2C CD8+ T cells, flow cytometry | 330,000 tested, 0.068% active | AID 2052, 2009 | 2C CD8+ T cell-vesicle binding; hits give low values | response (vesicle binding), % at 7 µM;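 active = response, share of CD8 T cells binding vesicles, and their 90th percentile fluorescence all below set limits, cut at about 80% in these data, passing the limit was not always enough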;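 note: values below 100% mean blocked vesicle binding to the CD8+ T cells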
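Test system: purified 2C TCR transgenic mouse naive CD8+ T cells. Probe or stimulus: QL9-peptide-loaded Drosophila micro-vesicles bearing Ld, ICAM-1 and B7-1. Incubation: binding step 1.5 h, 37 °C, antibody labelling 20 min, ice. Measured by: flow cytometry of vesicle-bound cells.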
Numbers without * were called inactive. This excerpt belongs to a sample that is enriched for hits.

For COc1ccc(NC(=O)CSc2c3c(nc4cc(Cl)ccc24)CCCC3)cc1OC the results were ALR H2O2 inh 99*, N-glyco inh 12 and T cell HTS 205.
CCOC(=O)C1CCCN(C(=O)c2[nH]c3ccc(OC)cc3c2C)C1 (stereo not given) was read as ALR H2O2 inh -16, N-glyco inh 2 and T cell HTS 438.
Screening O=C(CSc1n[nH]c(-c2ccccc2)n1)c1ccccc1 returned ALR H2O2 inh 97*, N-glyco inh -1 and T cell HTS 188.
`COc1cc2oc(-c3ccc(O)cc3)cc(=O)c2c(OC)c1O` gave N-glyco inh 19.
Screening CCN1CCN(Cc2oc(CO)cc(=O)c2O)CC1 returned ALR H2O2 inh -4, N-glyco inh 0 and T cell HTS 518.
`CCC[C@H]1CN(c2ccc(OC)cc2)C(=O)[C@@H]1CC(=O)NC` gave N-glyco inh 2.
Screening Cc1cc(=O)[nH]c(N/N=C/c2ccccc2Cl)n1 returned ALR H2O2 inh -16, N-glyco inh 6 and T cell HTS 114.
Clc1ccccc1CSC1=NCCN1 was read as N-glyco inh 0 and T cell HTS 174.
For COCCCn1c(Cc2csc(Nc3ccccc3)n2)nnc1SCC(N)=O the results were ALR H2O2 inh 56, N-glyco inh 1 and T cell HTS 376.
CCN(CC)c1ccc(NC(=O)CSc2nc(C)cc(=O)[nH]2)cc1 was read as ALR H2O2 inh 99*, N-glyco inh 2 and T cell HTS 704.
`O=C(O)c1ccc2c(=O)n3c(nc2c1)/C(=C/c1ccc(F)cc1)CC3` gave N-glyco inh 0 and T cell HTS 91.
CCC(C)NC(=O)Nc1ccc(Br)cc1 (stereo not given) was read as ALR H2O2 inh 0, N-glyco inh -2 and T cell HTS 274.
For CN(C)c1ccc(N=Nc2ccc3ncccc3c2)cc1 the results were N-glyco inh -18.
`CN(C)c1cccc(/C=C(\C#N)c2ccccc2)c1` gave ALR H2O2 inh 99*, N-glyco inh -9 and T cell HTS 45.
Screening Cn1c(CCNC(=O)c2ccccc2Cl)n[nH]c1=S returned ALR H2O2 inh 96*, N-glyco inh 2 and T cell HTS 574.
S=C(Nc1ccccc1)N1N=C(c2cccs2)CC1c1cccs1 (stereo not given) was read as ALR H2O2 inh 0, N-glyco inh -6 and T cell HTS 152.
NC(=S)c1cc2ccc(O)cc2oc1=O was read as N-glyco inh -1.
For Cc1cccc(C(=O)NC(C(=O)Nc2ccc(S(=O)(=O)Nc3nccs3)cc2)C(C)C)c1 (stereo not given) the results were N-glyco inh 0.
Screening Cc1ccc(OC[C@H](O)[C@H](C)NC(C)C)c2c1CCC2 returned ALR H2O2 inh -1, N-glyco inh -6 and T cell HTS 247.
COc1ccc(N2CCN(c3ccc4nnc(CCC(=O)Nc5ccc(C)cc5)n4n3)CC2)cc1 was read as ALR H2O2 inh 92*, N-glyco inh 0 and T cell HTS 641.
For CC(C)(/C=N/NC(=O)CSCc1ccccc1Cl)CCC#N the results were ALR H2O2 inh 98*, N-glyco inh 1 and T cell HTS 304.
`O=C(CN(CC1CCCO1)S(=O)(=O)c1ccc(S(=O)(=O)NC2CC2)cc1)Nc1ccccc1` (stereo not given) gave ALR H2O2 inh -13, N-glyco inh -1 and T cell HTS 333.
For Cc1[nH]nc(N=Cc2c(O)n(C)c(=O)n(C)c2=O)c1-c1ccccc1 the results were ALR H2O2 inh -1 and T cell HTS 333.
For O=NC1=C(c2c(O)[nH]c3ccccc23)CCCC1 the results were ALR H2O2 inh 2, N-glyco inh 4 and T cell HTS 294.
`CC(C)NC(=O)COc1nncc2ccccc12` gave ALR H2O2 inh 100*, N-glyco inh 0 and T cell HTS 707.
For COc1ccc(-c2cn3c(C)c(C(=O)N4CCCc5ccccc54)sc3n2)cc1 the results were ALR H2O2 inh -1, N-glyco inh -8 and T cell HTS 562.
COc1ccc(N2CCN(C(CNC(=O)C3CCCCC3)c3cccnc3)CC2)cc1 (stereo not given) was read as ALR H2O2 inh inconclusive, N-glyco inh 0 and T cell HTS 391.
Cc1nc2c(C(=O)NCCc3ccccc3)c[nH]n2c(=O)c1Cl was read as ALR H2O2 inh 3, N-glyco inh 1 and T cell HTS 444.
c1ccc(N2CCN(c3nc4ccccc4n4cnnc34)CC2)cc1 was read as ALR H2O2 inh 97*, N-glyco inh 17 and T cell HTS 309.
`COCCN(C(=O)CNC(=O)c1ccco1)C(C(=O)NC1CCCC1)c1ccc(OC)c(OC)c1` (stereo not given) gave ALR H2O2 inh -7, N-glyco inh 1 and T cell HTS 244.
For CCn1c(CNc2ccc(F)cc2)nnc1SCCN1CCCCC1 the results were ALR H2O2 inh 98*, N-glyco inh -4 and T cell HTS 223.
Screening CC(C)N(C(=O)[C@H]1C[C@H](CC(=O)NCC23CC4CC(CC(C4)C2)C3)C(=O)N2CCc3c([nH]c4cc(CCC(=O)N(C)C)ccc34)[C@]12C)C(C)C returned N-glyco inh 0.
`O=S(=O)(c1ccccc1F)N1CCC(Oc2ccc(-n3cnnn3)cc2)CC1` gave ALR H2O2 inh -36, N-glyco inh -2 and T cell HTS 957.
Screening Cc1ccc(S(=O)(=O)NC(=O)c2cc(C)n(-c3ccc(N(C)C)cc3)c2C)cc1 returned ALR H2O2 inh 95*, N-glyco inh 0 and T cell HTS 185.
Screening O=C(CN1CCN(c2ccccc2O)CC1)Nc1cccnc1Cl returned ALR H2O2 inh 99*, N-glyco inh 0 and T cell HTS 275.
OCCNc1nc(Nc2ccc(O)cc2)nc2ccccc12 was read as ALR H2O2 inh 99*, N-glyco inh 18 and T cell HTS 153.
`COc1ccc(C=CC(=O)C=CC=Cc2ccccc2)cc1` gave N-glyco inh 5.
COCCn1c(=NC(=O)CCS(=O)(=O)c2ccccc2)sc2cc(C(=O)OC)ccc21 was read as ALR H2O2 inh 5, N-glyco inh -1 and T cell HTS 186.
`CCn1c(SCC(=O)Nc2ccccc2OC)nc2ccccc2c1=O` gave ALR H2O2 inh 6, N-glyco inh 2 and T cell HTS 405.
For COc1cc(C)c(CNc2ccc(OC)c(OC)c2)cc1C the results were ALR H2O2 inh 82* and T cell HTS 293.
`CC1CCN(CCCNC(=O)c2ccc(CSCc3cccc(Cl)c3)o2)CC1` gave ALR H2O2 inh 99*, N-glyco inh -5 and T cell HTS 326.
Screening COc1ccc(CC(=O)Nc2cc(F)ccc2F)cc1S(=O)(=O)N1CCOCC1 returned N-glyco inh 3.
COc1cccc(CN2CCC(n3nccc3NC(=O)CCOc3ccccc3)CC2)c1 was read as ALR H2O2 inh 1, N-glyco inh -5 and T cell HTS 205.
Screening O=C1CCCc2cc(S(=O)(=O)N3CCC(C(=O)NCc4ccccc4)CC3)ccc2N1 returned ALR H2O2 inh 0, N-glyco inh 0 and T cell HTS 702.
